ChEMBL document CHEMBL1921756, “Tyrphostin-like compounds with ubiquitin modulatory activity as possible therapeutic agents for multiple myeloma” (Bioorg Med Chem, 2011)

What was measured:
[1] = Antitumor activity against human OCI-My4 cells after 24 to 72 hrs by MTT assay; format: functional, cell-based
Method in brief: (§1)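 Myeloma lines grown in RPMI 1640 with 10% heat-inactivated FBS and 2 mM glutamine. 20,000 cells/well were exposed to a dilution range of compound in RPMI1640/10% FBS (final DMSO ≤0.1%), with vehicle-only controls, at 37 °C for 24–72 h (typically 72 h). MTT was added for 2 h at 37 °C, then lysis buffer (20% SDS, 50% DMF, pH 4.7) for 6 h.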

U-266 = assay: Antitumor activity against human U266 cells after 24 to 72 hrs by MTT assay; format: functional, cell-based; method in brief: as §1
[2] = Antitumor activity against human MM1 cells after 24 to 72 hrs by MTT assay; format: functional, cell-based; method in brief: as §1
[3] = Antitumor activity against human U373MG cells after 24 to 72 hrs by MTT assay; format: functional, cell-based, U-373MG ATCC; settings: U373 MG
Method in brief: (§2)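 Tumor cells were plated at 20,000/well and given serially diluted compound in RPMI1640 with 10% FBS (final DMSO ≤0.1%) or vehicle alone, then incubated 24–72 h at 37 °C.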

[4] = Antitumor activity against human U87MG cells after 24 to 72 hrs by MTT assay; format: functional, cell-based, U-87MG ATCC; settings: U-87 MG; method in brief: as §2
U-87 MG = assay: Ratio of AG490 IC50 to compound IC50 for human U87MG cells; format: functional, U-87MG ATCC
U373 MG = assay: Ratio of AG490 IC50 to compound IC50 for human U373MG cells; format: functional, U-373MG ATCC

| Structure (SMILES) | IC50 [1] [µM] | IC50 (U-266) [µM] | IC50 [2] [µM] | other results |
| --- | --- | --- | --- | --- |
| CCC[C@H](NC(=O)/C(C#N)=C/c1cccc([N+](=O)[O-])c1)c1ccccc1 | 2.2 | 2.1 | 1.73 |  |
| N#C/C(=C\c1ccc(-c2cccc([N+](=O)[O-])c2)o1)C(=O)NCc1ccccc1Cl |  |  | > 10 |  |
| N#C/C(=C\c1cccc(Br)n1)C(=O)N[C@@H](CO)c1ccccc1 | 3.9 | 3.5 | 2.8 |  |
| C[C@H](NC(=O)/C(C#N)=C/c1ccc([N+](=O)[O-])c([N+](=O)[O-])c1)c1ccccc1 |  |  | > 10 |  |
| COc1cccc(CNC(=O)/C(C#N)=C/c2ccc(-c3cccc([N+](=O)[O-])c3)o2)c1 |  |  | > 10 |  |
| CCC[C@H](NC(=O)/C(C#N)=C/c1ccccc1)c1ccccc1 |  | 7.2 | 6.25 |  |
| N#C/C(=C\c1ccc(N2CCCCC2)cc1)C(=O)NC(c1ccccc1)C1CC1 (stereo not given) |  | > 10 | > 10 |  |
| CCC[C@H](NC(=O)/C(C#N)=C/c1ccc([N+](=O)[O-])cc1[N+](=O)[O-])c1ccccc1 |  |  | > 10 |  |
| C[C@H](NC(=O)/C(C#N)=C/c1ccc2c(c1)OC(F)(F)O2)c1ccccc1 |  |  | > 10 |  |
| CCC[C@H](NC(=O)/C(C#N)=C/c1ccc(O)c([N+](=O)[O-])c1)c1ccccc1 | 9.7 | 9.3 | 8.2 |  |
| C[C@H](NC(=O)/C(C#N)=C/c1cccc(Br)n1)c1ccc(Br)cc1 | 2 | 1.8 | 1.5 |  |
| COc1ccc([C@H](C)NC(=O)/C(C#N)=C/c2cccc(Br)n2)cc1 | 1.8 | 1.4 | 1.2 |  |
| CCC[C@H](NC(=O)/C(C#N)=C/c1cccc(Br)n1)c1ccccc1 | 1.5 | 1.3 | 1 |  |
| CCC[C@H](NC(=O)/C(C#N)=C/c1ccc(O)cc1)c1ccccc1 |  |  | > 10 |  |
| N#C/C(=C\c1cccc(Br)n1)C(=O)N[C@H](c1ccccc1)C(F)(F)F |  | 11.1 | 9.6 |  |
| C[C@H](NC(=O)/C(C#N)=C/c1ccc2c(c1)OCCN2C)c1ccccc1 |  |  | > 10 |  |
| CCC[C@H](NC(=O)/C(C#N)=C/c1ccc(O)c(Br)c1)c1ccccc1 |  |  | > 10 |  |
| N#C/C(=C\c1cccc(Br)n1)C(=O)N[C@H](c1ccccc1)C1CC1 |  |  | 1.4 |  |
| COC(=O)C[C@H](NC(=O)/C(C#N)=C/c1cccc(Br)n1)c1ccccc1 |  | 3.3 | 3.1 |  |
| N#C/C(=C\c1ccc(O)c(O)c1)C(=O)NCc1ccccc1 | > 12.5 | > 12.5 | > 10 |  |
| Cc1ccc(CNC(=O)/C(C#N)=C/c2ccc(-c3cccc([N+](=O)[O-])c3)o2)cc1 |  |  | > 10 |  |
| Cc1ccc(CNC(=O)/C(C#N)=C/c2ccc(-c3cccc([N+](=O)[O-])c3)o2)o1 |  |  | > 10 |  |
| N#C/C(=C\c1cccc(Br)n1)C(=O)NC(c1ccccc1)c1ccccc1 | 6.2 | 5.8 | 5 |  |
| N#C/C(=C\c1cccc(Br)n1)C(=O)NC(c1ccccc1)C1CC1 (racemic) | 1.6 | 1.3 | 1.1 |  |

| Structure (SMILES) | IC50 [1] [µM] | IC50 (U-266) [µM] | IC50 [2] [µM] | other results |
| --- | --- | --- | --- | --- |
| COc1cccc([C@H](C)NC(=O)/C(C#N)=C/c2cccc(Br)n2)c1 | 3.1 | 2.8 | 2.4 |  |
| N#C/C(=C\c1cccc(Br)n1)C(=O)N[C@@H](Cc1ccccc1)c1ccccc1 | 2.9 | 2.7 | 2.5 |  |
| C[C@H](NC(=O)/C(C#N)=C/c1cccc(Br)n1)c1ccc(Cl)cc1 | 2.3 | 2 | 1.6 |  |
| N#C/C(=C\c1cccc(Br)n1)C(=O)N[C@@H]1CCc2ccccc21 |  | 2.5 | 2 |  |
| C[C@H](NC(=O)/C(C#N)=C/c1cccc(Br)n1)c1ccccc1 [WP 1066] | 1.8 | 1.5 | 1.2 | IC50 [3]: 3.7 µM; IC50 [4]: 5.6 µM; Ratio IC50 (U-87 MG): 18; Ratio IC50 (U373 MG): 8 |
| CCCCCCc1ccc(/C=C(\C#N)C(=O)NC(c2ccccc2)C2CC2)cc1 (stereo not given) |  |  | > 10 |  |
| C[C@H](NC(=O)/C(C#N)=C/c1cccc(Br)n1)c1cccc(C(F)(F)F)c1 | 1.8 | 1.6 | 1.3 |  |
| C[C@H](NC(=O)/C(C#N)=C/c1cccc(Br)n1)c1cc(C(F)(F)F)cc(C(F)(F)F)c1 |  | 1.5 | 1.3 |  |
| N#C/C(=C\c1ccc(-c2cccc([N+](=O)[O-])c2)o1)C(=O)NC(c1ccccc1)C1CC1 (stereo not given) |  |  | > 10 |  |
| CC[C@H](NC(=O)/C(C#N)=C/c1cccc(Br)n1)c1ccccc1 | 1.7 | 1.4 | 1.1 |  |
| N#C/C(=C\c1cccc(Br)n1)C(=O)N[C@@H]1CCCc2ccccc21 |  | 1.9 | 1.5 |  |
| N#C/C(=C\c1ccc([N+](=O)[O-])cc1)C(=O)NCc1ccccc1 | 12 | 9 | 7.5 |  |
| N#C/C(=C\c1ccc(Cl)c([N+](=O)[O-])c1)C(=O)N[C@@H](CO)c1ccccc1 |  |  | > 10 |  |
| C[C@H](NC(=O)/C(C#N)=C/c1cccc(Br)n1)c1ccc(F)cc1 |  | 1.4 | 1.2 |  |
| CCC[C@H](NC(=O)/C(C#N)=C/c1c(Cl)cccc1[N+](=O)[O-])c1ccccc1 |  |  | > 10 |  |
| CCC[C@H](NC(=O)/C(C#N)=C/c1ccc(Cl)c([N+](=O)[O-])c1)c1ccccc1 | 1.9 | 1.8 | 1.58 |  |
| N#C/C(=C\c1cccc(Br)n1)C(=O)NCc1cccc(N)c1 |  |  | > 10 |  |
| N#C/C(=C\c1ccc(Cl)c([N+](=O)[O-])c1)C(=O)NC(c1ccccc1)C1CC1 (stereo not given) | 2.9 | 2.8 | 2.5 |  |
| C[C@H](NC(=O)/C(C#N)=C/c1cccc(Br)n1)c1ccc(N)cc1 |  |  | > 10 |  |
| C[C@H](NC(=O)/C(C#N)=C/c1cccc(Br)n1)c1ccccc1F | 2.4 | 2 | 1.8 |  |
| CCC(NC(=O)/C(C#N)=C/c1ccc(-c2cccc([N+](=O)[O-])c2)o1)c1ccccc1 (stereo not given) |  |  | > 10 |  |
| CCC[C@H](NC(=O)/C(C#N)=C/c1ccc([N+](=O)[O-])cc1)c1ccccc1 |  | 3.6 | 2.94 |  |
| CC(=O)OC[C@H](NC(=O)/C(C#N)=C/c1cccc(Br)n1)c1ccccc1 | 2.9 | 2.8 | 2.6 |  |
